Experimental findings from ChEMBL document CHEMBL3352515, “Design, synthesis, antiviral and cytostatic activity of ω-(1H-1,2,3-triazol-1-yl)(polyhydroxy)alkylphosphonates as acyclic nucleotide analogues” (Bioorg Med Chem, 2014) are described below.

Calls of active or inactive are those of the source. No cut-off for these calls is given here. Where only a bound is given, the exact number is not on record here.

For one experiment, the system named is L1210. The experiment can be described thus: Cytostatic activity against mouse L1210 cells assessed as inhibition of proliferation after 48 hrs by Coulter cell counting method. Type of experiment: functional, cell-based. The following applies: L1210, 48 h. In a few lines: (§1)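 (5–7.5) × 10⁴ tumor cells per well were exposed to test compound at 37 °C in humidified CO₂. Incubation ran 48 h for L1210 and 72 h for CEM and HeLa. Cells were then counted in a Coulter counter. IC₅₀ is the concentration that inhibits cell proliferation by 50%.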

For another experiment, the system named is CCRF-CEM. The experiment can be described thus: Cytostatic activity against human CEM cells assessed as inhibition of proliferation after 72 hrs by Coulter cell counting method. Type of experiment: functional, cell-based. In a few lines: as §1
The test system of the next experiment is HeLa. Nature of the experiment: Cytostatic activity against human HeLa cells assessed as inhibition of proliferation after 72 hrs by Coulter cell counting method. Type of experiment: functional, cell-based. In a few lines: as §1
Experiment [1] has as its system Respiratory syncytial virus. The experiment can be described thus: Antiviral activity against Respiratory syncytial virus infected in HeLa cells assessed as inhibition of virus-induced cytopathogenicity. The experiment is classed as functional, organism-based. In a few lines:
(§2)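 Confluent host-cell monolayers in 96-well plates were inoculated with 100 CCID₅₀ of virus while exposed to a range of test compound concentrations. Cytopathic effect was scored once it was complete in untreated infected controls. EC₅₀ is the concentration that reduces virus-induced cytopathogenicity by 50%.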
Background: Cytopathic effects are the visible damage that an infection or toxin causes in cultured cells.

Experiment [2] has as its system Vesicular stomatitis virus. The experiment can be described thus: Antiviral activity against Vesicular stomatitis virus infected in HeLa cells assessed as inhibition of virus-induced cytopathogenicity. The experiment is classed as functional, organism-based. In a few lines:
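HeLa cell monolayers (confluent) were infected with 100 CCID50 of VSV in the presence of serial compound concentrations. Viral cytopathicity was read when complete in untreated infected controls. EC50 is the concentration that reduced virus-induced cytopathogenicity by 50%.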

For another experiment, the system named is Human alphaherpesvirus 2. Nature of the experiment: Antiviral activity against HSV-2 infected in HEL cells assessed as inhibition of virus-induced cytopathogenicity. The experiment is classed as functional, organism-based. In a few lines:
as §2

In the next experiment the test system is Human alphaherpesvirus 1. Nature of the experiment: Antiviral activity against HSV-1 infected in HEL cells assessed as inhibition of virus-induced cytopathogenicity. Type of experiment: functional, organism-based. In a few lines:
as §2

Another experiment relates to Felid alphaherpesvirus 1. Nature of the experiment: Antiviral activity against Feline herpesvirus 1 infected in HEL cells assessed as inhibition of virus-induced cytopathogenicity. Type of experiment: functional, organism-based. In a few lines:
as §2

Take `CC1(C)O[C@@H]([C@@H](O)P(=O)(OCc2ccccc2)OCc2ccccc2)[C@@H](Cn2cc(Cn3cnc4c(N)ncnc43)nn2)O1`: the IC50 in the experiment on L1210 is 98 µM; with CCRF-CEM, 140 µM; in the experiment with HeLa, more than 200 µM.

Take `Cn1cnc2c1c(=O)n(Cc1cn(C[C@H](OCc3ccccc3)[C@H](O)P(=O)(OCc3ccccc3)OCc3ccccc3)nn1)c(=O)n2C`: the IC50 is 58 µM in the experiment on L1210, 68 µM in the experiment on CCRF-CEM and 76 µM in the experiment on HeLa.

For `O=C(c1ccccc1)n1c(=O)ccn(Cc2cn(C[C@H](OCc3ccccc3)[C@@H](O)P(=O)(OCc3ccccc3)OCc3ccccc3)nn2)c1=O`, the IC50 in the experiment on L1210 was determined as 26 µM; in the experiment on CCRF-CEM, 21 µM; in the experiment with HeLa, 76 µM. For the same compound, the EC50 came out at 12 µM in experiment [1] (human respiratory syncytial virus) and 9 µM in experiment [2].

Turning to `CC(=O)c1cn(Cc2cn(C[C@H](OCc3ccccc3)[C@H](O)P(=O)(OCc3ccccc3)OCc3ccccc3)nn2)c2ccccc12`, the IC50 in the experiment with L1210 was 15 µM; with CCRF-CEM, 16 µM; in the experiment on HeLa, 13 µM.

For the compound `O=c1ccn(Cc2cn(C[C@H](OCc3ccccc3)[C@@H](O)P(=O)(OCc3ccccc3)OCc3ccccc3)nn2)c(=O)[nH]1`, the IC50 with L1210, in the experiment with CCRF-CEM and in the experiment with HeLa was more than 200 µM each time.

Turning to `CC(=O)Nc1ccn(Cc2cn(C[C@H](OCc3ccccc3)[C@@H](O)P(=O)(OCc3ccccc3)OCc3ccccc3)nn2)c(=O)n1`, the IC50 in the experiment on L1210 is 153 µM; in the experiment with CCRF-CEM it was 169 µM; with HeLa, more than 200 µM.

Turning to `CC1(C)O[C@@H]([C@@H](O)P(=O)(OCc2ccccc2)OCc2ccccc2)[C@H](Cn2cc(Cn3cnc4c(N)ncnc43)nn2)O1`, the IC50 in the experiment with L1210 and in the experiment with CCRF-CEM was more than 200 µM in each case.

Regarding `CC(=O)Nc1ccn(Cc2cn(C[C@H](OCc3ccccc3)[C@H](O)P(=O)(OCc3ccccc3)OCc3ccccc3)nn2)c(=O)n1`, the IC50 in the experiment on L1210 was determined as 96 µM; with CCRF-CEM, 82 µM; in the experiment on HeLa, 160 µM.

Regarding `Cn1cnc2c1c(=O)n(Cc1cn(C[C@@H]3OC(C)(C)O[C@H]3[C@@H](O)P(=O)(OCc3ccccc3)OCc3ccccc3)nn1)c(=O)n2C`, the IC50 is 145 µM with L1210, 142 µM in the experiment on CCRF-CEM and more than 200 µM in the experiment on HeLa.

With `CC(=O)Nc1ccn(Cc2cn(C[C@H]3OC(C)(C)O[C@H]3[C@@H](O)P(=O)(OCc3ccccc3)OCc3ccccc3)nn2)c(=O)n1`, the IC50 in the experiment on L1210, in the experiment with CCRF-CEM and in the experiment on HeLa was more than 200 µM throughout.

Turning to `Cc1cn(Cc2cn(C[C@@H]3OC(C)(C)O[C@H]3[C@@H](O)P(=O)(OCc3ccccc3)OCc3ccccc3)nn2)c(=O)[nH]c1=O`, the figures for the IC50 in the experiment on L1210, with CCRF-CEM and in the experiment with HeLa were 139 µM, more than 200 µM and 107 µM, respectively.

`O=C(c1ccccc1)n1c(=O)ccn(Cc2cn(C[C@H](OCc3ccccc3)[C@H](O)P(=O)(OCc3ccccc3)OCc3ccccc3)nn2)c1=O`: the inhibition entry in the experiment with Human alphaherpesvirus 2 and in the experiment on Human alphaherpesvirus 1 was “inactive” each time. The IC50 with L1210 came to 21 µM; with CCRF-CEM it was 21 µM; in the experiment on HeLa it was 57 µM.

In the case of `Cn1c(=O)c2c(ncn2Cc2cn(C[C@H]3OC(C)(C)O[C@H]3[C@@H](O)P(=O)(OCc3ccccc3)OCc3ccccc3)nn2)n(C)c1=O`, the IC50 with L1210, in the experiment with CCRF-CEM and with HeLa was more than 200 µM in each case.

In the case of `Cn1c(=O)c2c(ncn2Cc2cn(C[C@H](OCc3ccccc3)[C@@H](O)P(=O)(OCc3ccccc3)OCc3ccccc3)nn2)n(C)c1=O`, the IC50 came out at 71 µM in the experiment with L1210, 71 µM with CCRF-CEM and 79 µM with HeLa.

In the case of `Cc1cn(Cc2cn(C[C@H]3OC(C)(C)O[C@H]3[C@@H](O)P(=O)(OCc3ccccc3)OCc3ccccc3)nn2)c(=O)[nH]c1=O`, the IC50 is 122 µM in the experiment with L1210, more than 200 µM in the experiment on CCRF-CEM and more than 200 µM in the experiment with HeLa.

Take `CCOP(=O)(CCCn1cc(Cn2c(=O)n(C(=O)c3ccccc3)c(=O)c3ccccc32)nn1)OCC`: in the experiment with Felid alphaherpesvirus 1 (Felid alphaherpesvirus 1, HEL), the EC50 was 24 µM.

For `Cn1cnc2c1c(=O)n(Cc1cn(C[C@H]3OC(C)(C)O[C@H]3[C@@H](O)P(=O)(OCc3ccccc3)OCc3ccccc3)nn1)c(=O)n2C`, the IC50 in the experiment with L1210 is 86 µM; in the experiment with CCRF-CEM it was 115 µM; in the experiment with HeLa it was more than 200 µM.

For `CC1(C)O[C@@H]([C@@H](O)P(=O)(OCc2ccccc2)OCc2ccccc2)[C@@H](Cn2cc(Cn3ccc(=O)[nH]c3=O)nn2)O1`, the IC50 in the experiment with L1210, in the experiment with CCRF-CEM and with HeLa was more than 200 µM throughout.

Turning to `Cn1cnc2c1c(=O)n(Cc1cn(C[C@H](OCc3ccccc3)[C@@H](O)P(=O)(OCc3ccccc3)OCc3ccccc3)nn1)c(=O)n2C`, the results for the IC50 in the experiment on L1210, in the experiment on CCRF-CEM and with HeLa were 71 µM, 82 µM and 78 µM, respectively.

For `NC(=O)c1ncn([C@@H]2O[C@H](CO)[C@@H](O)[C@H]2O)n1` [RIBAVIRIN], the EC50 in experiment [2] was 17 µM.

On to `CC1(C)O[C@@H]([C@@H](O)P(=O)(OCc2ccccc2)OCc2ccccc2)[C@H](Cn2cc(Cn3ccc(=O)[nH]c3=O)nn2)O1`, for which the figures for the IC50 in the experiment with L1210, in the experiment with CCRF-CEM and in the experiment with HeLa were more than 200 µM, more than 200 µM and 118 µM, respectively.

Regarding `CC(=O)Nc1ccn(Cc2cn(C[C@@H]3OC(C)(C)O[C@H]3[C@@H](O)P(=O)(OCc3ccccc3)OCc3ccccc3)nn2)c(=O)n1`, the IC50 with L1210, in the experiment on CCRF-CEM and with HeLa was more than 200 µM in each case.

Take `Cn1c(=O)c2c(nc(Cl)n2Cc2cn(C[C@H](OCc3ccccc3)[C@H](O)P(=O)(OCc3ccccc3)OCc3ccccc3)nn2)n(C)c1=O`: the figures for the IC50 with L1210, in the experiment on CCRF-CEM and in the experiment on HeLa were 22 µM, 25 µM and 86 µM, respectively.

With `CC(=O)c1cn(Cc2cn(C[C@H](OCc3ccccc3)[C@@H](O)P(=O)(OCc3ccccc3)OCc3ccccc3)nn2)c2ccccc12`, the IC50 with L1210, with CCRF-CEM and in the experiment with HeLa was more than 200 µM each time.

Turning to `Nc1ncnc2c1ncn2Cc1cn(C[C@H](OCc2ccccc2)[C@H](O)P(=O)(OCc2ccccc2)OCc2ccccc2)nn1`, the IC50 with L1210 turned out to be 46 µM; with CCRF-CEM, 76 µM; in the experiment on HeLa it was 80 µM.

Regarding `O=c1ccccn1Cc1cn(C[C@H](OCc2ccccc2)[C@H](O)P(=O)(OCc2ccccc2)OCc2ccccc2)nn1`, the IC50 with L1210 turned out to be 76 µM; in the experiment on CCRF-CEM it was 101 µM; in the experiment with HeLa, 28 µM.

`Cn1c(=O)c2c(nc(Cl)n2Cc2cn(C[C@H](OCc3ccccc3)[C@@H](O)P(=O)(OCc3ccccc3)OCc3ccccc3)nn2)n(C)c1=O`: the IC50 was 70 µM with L1210, 27 µM in the experiment on CCRF-CEM and more than 200 µM with HeLa.

With `O=c1ccccn1Cc1cn(C[C@H](OCc2ccccc2)[C@@H](O)P(=O)(OCc2ccccc2)OCc2ccccc2)nn1`, the results for the IC50 in the experiment on L1210, in the experiment with CCRF-CEM and with HeLa were 63 µM, 90 µM and 45 µM, respectively.

Turning to `O=c1cnn(Cc2cn(C[C@H](OCc3ccccc3)[C@H](O)P(=O)(OCc3ccccc3)OCc3ccccc3)nn2)c(=O)[nH]1`, the IC50 in the experiment on L1210 was determined as 71 µM; in the experiment on CCRF-CEM it was 81 µM; with HeLa it was 122 µM.

As to `O=c1ccn(Cc2cn(C[C@H](OCc3ccccc3)[C@H](O)P(=O)(OCc3ccccc3)OCc3ccccc3)nn2)c(=O)[nH]1`, the IC50 in the experiment with L1210 came to 86 µM; in the experiment on CCRF-CEM it was 91 µM; in the experiment with HeLa, 66 µM. For the same compound, in the experiment on Felid alphaherpesvirus 1, the inhibition result is “inactive”.

Consider `Cn1c(=O)c2c(ncn2Cc2cn(C[C@H](OCc3ccccc3)[C@H](O)P(=O)(OCc3ccccc3)OCc3ccccc3)nn2)n(C)c1=O`, for which the IC50 with L1210 came out at 56 µM; with CCRF-CEM, 72 µM; with HeLa it was 83 µM.

Take `Cn1c(=O)c2c(nc(Cl)n2Cc2cn(C[C@@H]3OC(C)(C)O[C@H]3[C@@H](O)P(=O)(OCc3ccccc3)OCc3ccccc3)nn2)n(C)c1=O`: the IC50 in the experiment on L1210, with CCRF-CEM and in the experiment with HeLa was more than 200 µM throughout.

As for `Cc1cn(Cc2cn(C[C@H](OCc3ccccc3)[C@H](O)P(=O)(OCc3ccccc3)OCc3ccccc3)nn2)c(=O)[nH]c1=O`, the IC50 with L1210 is 85 µM; with CCRF-CEM it was 83 µM; with HeLa, 64 µM.

As for `O=C(c1ccccc1)n1c(=O)ccn(Cc2cn(C[C@H](O)[C@@H](O)P(=O)(O)O)nn2)c1=O`, the IC50 in the experiment with L1210, with CCRF-CEM and in the experiment on HeLa was more than 200 µM in each case.

Take `O=C(c1ccccc1)n1c(=O)c2ccccc2n(Cc2cn(C[C@H](OCc3ccccc3)[C@@H](O)P(=O)(OCc3ccccc3)OCc3ccccc3)nn2)c1=O`: the IC50 in the experiment with L1210 amounted to 4.1 µM; with CCRF-CEM it was 4.7 µM; with HeLa, 7.1 µM. Besides, the inhibition result in experiment [1] and in experiment [2] was “inactive” each time.

Regarding `Nc1ncnc2c1ncn2Cc1cn(C[C@H](OCc2ccccc2)[C@@H](O)P(=O)(OCc2ccccc2)OCc2ccccc2)nn1`, the IC50 was 66 µM in the experiment on L1210, 78 µM in the experiment with CCRF-CEM and 81 µM in the experiment with HeLa.

On to `Cc1cn(Cc2cn(C[C@H](O)[C@@H](O)P(=O)(O)O)nn2)c(=O)[nH]c1=O`, for which the IC50 with L1210, in the experiment on CCRF-CEM and in the experiment on HeLa was more than 200 µM throughout.

Usually IC50 stands for the point on the concentration scale where inhibition reaches its midpoint. For orientation: EC50 means the concentration needed to bring the measured effect to its halfway point.
